TWEAK Fn14 block: inhibitors of TWEAK-Fn14 signaling, primary screen, luciferase reporter cells, uHTS; TWEAK-stimulated Fn14 reporter cells, luciferase luminescence, 8 h; inhibition, % at 10 µM; hit rate 2% among 360,000; in the data active = inhibition above about 50%
EWS-Fli inh: EWS/Fli-driven NR0B1 reporter inhibitors, primary screen, A673 cells, NR0B1 luciferase, luminescence, MLPCN library. inhibition, % at 12.6 µM. hit rate 0.67% among 350,000. viability-normalised;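 active = mean inhibition of at least 50% after viability correction, with every replicate also passing that limit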;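 note: firefly luciferase signal divided by Alamar Blue viability fluorescence both relative to DMSO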
FN deposit inh: inhibitors of fibronectin matrix deposition, primary screen, AH1F cells, Alexa488-fibronectin fluorescence, plate reader. AH1F fibroblasts, overnight. inhibition, % at 12.6 µM. hit rate 0.086% among 350,000. AID 743247, 2014;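 active = mean inhibition across replicates of 30% or more, regardless of how many single replicates reach that level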;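 note: positive control wells lacked labelled fibronectin entirely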
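Measured by – fluorescence 485/525 nm · System – AH1F fibroblast monolayer, labelled fibronectin deposition · Amount – 10000 cells per well · Buffer or medium – serum-reduced DMEM (2% serum) · Doses – single dose, pinned · Also added – fluorescent fibronectin at 24 nM final · Schedule – 1 h cell attachment, overnight exposure to compound and label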
XiGFP reactiv: activators of inactive X chromosome reactivation, primary screen, imaging, XiGFP fibroblasts, GFP high-content imaging, set 2; hit rate 0.055% among 360,000; AID 743238, 2013; XiGFP mouse fibroblasts, % GFP-positive cells imaging, 3 d; cells co-treated with 5-aza-dC sensitizer; scaled so ellipticine positive control = 100%; activation, % at 7.58 µM;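 active = mean normalized replicate activation at least 10% and every replicate at or above 10%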;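 note: 0% = median of on-plate neutral control wells and 100% = ellipticine 6 µM median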
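Material: XiGFP fibroblasts, SV40-immortalized. Buffer or medium: DMEM plus 5-aza-dC sensitizer. Compound: single concentration per compound, delivered by pin transfer. Times: 3 days compound exposure. Controls: ellipticine 6 µM.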
TROY signal inh: inhibitors of TROY-driven NF-kB signaling, primary screen, Q293 LMP1-TROYcd cells, NF-kB luciferase, uHTS | Q293 LMP1-TROYcd NF-kB luciferase reporter, 4 h | inhibition, % at 10 µM | hit rate 0.98% among 360,000;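 active = compounds whose plate-normalised and pattern-corrected inhibition of the luciferase reporter signal at the single screening dose is 50% or more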
LGR2 antag: inhibitors of bursicon-induced LGR2 CRE-luciferase signal, primary screen, cell-based, HEK293, CRE-luciferase reporter, bursicon stimulation. bursicon-stimulated, 4 h. Drosophila bursicon receptor LGR2 (rickets). AID 720647, 2013. hit rate 0.35% among 380,000. inhibition, % at 9.99 µM;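 active = drop in luminescence signal, shown as inhibition above about 50% in the replicate tests, limit read from the data, passing the limit was not always enough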;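 note: agonist challenge used bursicon conditioned medium at about half maximal strength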
* hit, by the source's call; x = no result given; + = active, no number. Shown are actives, neighbours in structure and some others; about 2.3% of the full set was active somewhere.

SMILES	TWEAK Fn14 block	EWS-Fli inh	FN deposit inh	XiGFP reactiv	TROY signal inh	LGR2 antag
Cc1ccc(-c2nc(-c3ccncc3)no2)c(Cl)c1	69*	56*	-3	0	30	75*
CC(=O)N(C)C[C@H]1Oc2cc(C#CC(C)(C)O)ccc2S(=O)(=O)N([C@@H](C)CO)C[C@H]1C	x	-10	3	-1	x	-5
COc1ccc(CCn2c(=N)c(C(=O)NCc3ccco3)cc3c(=O)n4ccccc4nc32)cc1OC	-8	3	7	x	-4	-1
CC(C)(C)CC(C)(C)c1ccc(OCCOCC[N+](C)(C)Cc2ccccc2)cc1	57*	25	1	0	48	36
Cc1cc(O)c(C=O)c2c1C(=O)Oc1c(CO)c(O)c3c(c1O2)C(O)OC3=O (stereo unspecified)	56*	x	x	x	-5	x
C[C@H]1CN([C@@H](C)CO)C(=O)c2cc(C3=CCCCC3)cnc2O[C@H]1CN(C)Cc1ccc(C(=O)O)cc1	x	-6	5	0	x	13
CCC(=O)Nc1ccc2c(c1)C(=O)N(C)C[C@@H](OC)[C@@H](C)CN(C(=O)C1CCC1)[C@H](C)CO2	x	17	-4	0	x	-10
Cc1cc(/C=C2/C(=N)N3C(c4ccccc4)=CSC3=NC2=O)c(C)n1-c1ccccc1	-8	x	x	x	-41	2
COc1ccc(C2=CC(=O)CC(c3ccc(OC)cc3)C2)cc1 (stereo unspecified)	-21	-20	1	0	-49	-10
COc1ccc(-c2c(C)nn3c(N)c(C#N)cnc23)cc1OC	50*	-22	18	0	-6	x
CC(C)n1c(-c2ccc(N(C)C)cc2)nc2ccccc21	27	x	x	x	29	x
CCCOc1ccc2cc(-c3ccccn3)c(=O)oc2c1	93*	77*	-4	0	64*	88*
O=C(Nc1scc(-c2ccccc2)c1C(=O)O)c1ccccc1F	4	-39	-2	0	-58	x
COc1cc2ccccc2cc1C(=O)N/N=C/c1cccs1	-26	58*	2	1	-16	-16
O=C(NCCCN1CCCCCC1)c1ccc2c(c1)NC(=O)C(N1CCOCC1)S2 (stereo unspecified)	82*	x	x	x	x	x
NCC[C@H]1CC[C@H](NS(=O)(=O)Cc2ccccc2)[C@H](CO)O1	x	-1	-11	0	x	13
Cc1ccc(NC(=O)Cc2ccc(Cl)c(Cl)c2)cc1S(=O)(=O)N(C)C	45	x	-46	0	34	1
COC(=O)C1=C(C)N(Cc2ccc(C(F)(F)F)cc2)C(=NCc2ccccc2)NC1c1cccc(Cl)c1 (stereo unspecified)	x	34	4	0	x	53*
C[C@@H]1CN([C@H](C)CO)C(=O)c2cccc(NS(=O)(=O)c3ccc(Cl)cc3)c2O[C@H]1CN(C)CC1CCCCC1	x	9	12	0	x	17
Cc1cccc(NC(=O)N2CCCc3ccccc32)c1C	51*	-11	5	0	75*	14
O=C(N/N=C/c1ccc(N2CCCC2)c([N+](=O)[O-])c1)c1cccnc1	-20	-1	31*	0	-43	-23
CCOC(=O)N1CCN(C(=O)CSCC(=O)Nc2nc(-c3ccc(OC)cc3)cs2)CC1	7	x	8	x	14	x
CC(C)(C)[C@H]1C=C(C(=O)Nc2ccccc2)O[C@@H](OCc2ccc(CO)cc2)C1	-15	-11	-14	0	18	-21
Nc1ccc(S(=O)(=O)c2ccccc2)nc1	22	-17	0	0	-17	-1
COc1ccccc1NC(=O)C1CCCN1S(=O)(=O)c1cccc2nsnc12 (stereo unspecified)	-1	x	x	x	-11	x
SMILES	TWEAK Fn14 block	EWS-Fli inh	FN deposit inh	XiGFP reactiv	TROY signal inh	LGR2 antag
O=C(Cc1ccccn1)N1CC(=O)N2[C@H](CO)[C@H](c3ccc(-c4ccc(F)cc4)cc3)[C@H]2C1	x	6	x	0	x	-16
CCN(CC)C(=O)CSc1ncnc2c1nnn2-c1ccc(F)cc1	26	x	x	x	-2	x
C[C@@H]1CCCCO[C@H](CN(C)C)[C@@H](C)CN([C@H](C)CO)C(=O)c2cc(NC(=O)Nc3ccc(F)cc3)ccc2O1	x	-1	x	0	x	13
CCCNc1ccc(C(=O)OCC)cc1[N+](=O)[O-]	-16	2	-5	0	-29	-47
Cc1ccc(C(=O)NC(=C(Cl)Cl)S(=O)(=O)c2ccc(Cl)cc2)cc1	93*	15	16	0	27	20
COc1ccc(S(=O)(=O)N2c3ccccc3OCC2c2ccccc2)cc1 (stereo unspecified)	79*	x	-9	x	41	x
COc1ccccc1NC(=O)c1ccccc1NS(=O)(=O)c1cccs1	6	6	5	0	18	11
COc1ccc(NS(=O)(=O)c2ccc(O)c(NC(=O)c3ccc(S(=O)(=O)N4CCCCCC4)cc3)c2)cc1	31	x	-2	0	38	-1
Fc1ccc(NC(=S)NNc2ncc(C(F)(F)F)cc2Cl)c(F)c1	29	24	x	0	61*	12
COc1ccc2c3c(n(C)c2c1)[C@H](CO)NCC31CN(S(=O)(=O)c2cccc(F)c2)C1	x	-7	x	0	x	4
CC(=O)NC(Nc1c(C)n(C)n(-c2ccccc2)c1=O)C(Cl)(Cl)Cl (stereo unspecified)	-1	-6	-6	0	63*	1
COc1ccc(S(=O)(=O)/N=C2\C=C(Nc3ccc(O)cc3)C(=O)c3ccccc32)cc1	101*	52*	36*	1	35	101*
Cc1ccccc1-c1cccc([C@@H]2C[C@H]3[C@H](CON3C)CN2Cc2ccccc2)c1	-1	7	+	0	-7	37
C=C(C)CN=C1SC(C(=O)Nc2sc3c(c2C(=O)OC)CCC3)C(N)=C1C(N)=O (stereo unspecified)	57*	-5	-14	0	5	5
CN(c1ccccc1)c1ccc(/C=C/[N+](=O)[O-])cc1	103*	64*	4	1	89*	102*
O=[N+]([O-])c1ccc(-c2nc3ccc([N+](=O)[O-])cc3[nH]2)cc1	-49	x	x	x	9	x
